Measurements as given in ChEMBL document CHEMBL2417507, “Synthesis and bioevaluation of some new isoniazid derivatives” (Bioorg Med Chem, 2013).
Converted amounts (≈) assume the structure as drawn. The source made the active and inactive calls. No cut-off for these calls is given here.

How the values were obtained:
Acinetobacter baumannii [1] = assay: Antibacterial activity against Acinetobacter baumannii 136 assessed as growth inhibition at 1 mg/mL after 24 hrs by agar-disk diffusion technique; type: functional, organism-based
How it was run: (§1)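 Agar-disk diffusion, adapted: plates seeded with 0.5 McFarland suspension prepared from 24 h cultures; 5 µL of a 1 mg/mL compound solution spotted onto the seeded solid medium; incubated 24 h at 37 °C. Stocks made in DMSO.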

Klebsiella pneumoniae = assay: Antibacterial activity against Klebsiella pneumoniae 1756 assessed as growth inhibition at 1 mg/mL after 24 hrs by agar-disk diffusion technique; type: functional, organism-based; how it was run: as §1
HCT-8 [2] = assay: Cell cycle arrest in human HCT8 cells assessed as accumulation at G2/M phase at 12.5 ug/mL after 24 hrs by propidium iodide staining-based flow cytometric analysis (reference value: 13.83%); type: ADME; settings: hct-8, 24 h
[3] = test system: Radical scavenging activity; assay: Antioxidant activity assessed as DPPH radical scavenging activity at 0.1 mg/mL after 30 mins under dark conditions by spectrophotometric analysis relative to control; type: functional
How it was run: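 Compounds dissolved in methanol at 0.1 mg/mL; 0.2 mL mixed with 1.8 mL of 2 × 10^-4 M DPPH in methanol and kept in the dark 30 min. Absorbance read at 517 nm. The blank was DPPH plus methanol. TAC (%) = (Abs initial − Abs 30 min)/Abs initial × 100.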

Pseudomonas putida = assay: Antibacterial activity against Pseudomonas putida 160 assessed as growth inhibition at 1 mg/mL after 24 hrs by agar-disk diffusion technique; type: functional, organism-based; how it was run: as §1
Morganella morganii = assay: Antibacterial activity against Morganella morganii 2810 assessed as growth inhibition at 1 mg/mL after 24 hrs by agar-disk diffusion technique; type: functional, organism-based; how it was run: as §1
Escherichia coli = assay: Antibacterial activity against Escherichia coli 1777 assessed as growth inhibition at 1 mg/mL after 24 hrs by agar-disk diffusion technique; type: functional, organism-based; how it was run: as §1
Acinetobacter baumannii [4] = assay: Antibacterial activity against Acinetobacter baumannii 247 assessed as growth inhibition at 1 mg/mL after 24 hrs by agar-disk diffusion technique; type: functional, organism-based; how it was run: as §1
Citrobacter koseri = assay: Antibacterial activity against Citrobacter koseri 1742 assessed as growth inhibition at 1 mg/mL after 24 hrs by agar-disk diffusion technique; type: functional, organism-based; how it was run: as §1
Pseudomonas aeruginosa [5] = assay: Antibacterial activity against Pseudomonas aeruginosa 165 assessed as growth inhibition at 1 mg/mL after 24 hrs by agar-disk diffusion technique; type: functional, organism-based; how it was run: as §1
Staphylococcus aureus = assay: Antibacterial activity against Staphylococcus aureus assessed as growth inhibition at 1 mg/mL after 24 hrs by agar-disk diffusion technique; type: functional, organism-based; how it was run: as §1
Acinetobacter baumannii [6] = assay: Antibacterial activity against Acinetobacter baumannii 192 assessed as growth inhibition at 1 mg/mL after 24 hrs by agar-disk diffusion technique; type: functional, organism-based; how it was run: as §1
Enterococcus faecalis = assay: Antibacterial activity against Enterococcus faecalis 2920 assessed as growth inhibition at 1 mg/mL after 24 hrs by agar-disk diffusion technique; type: functional, organism-based; how it was run: as §1
HCT-8 [7] = assay: Cytotoxicity against human HCT8 cells at 25 ug/mL after 24 hrs by trypan blue exclusion assay; type: cell-based; settings: hct-8, 24 h
How it was run: (§2)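 HCT8 cells (3 × 10^5 per 3.5-cm well) treated 24 h, then trypsinised, spun and resuspended in PBS. Suspension mixed 1:1 with 0.4% trypan blue for 1 min and viable/non-viable cells counted on a haemocytometer. Each experiment repeated three times.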

HCT-8 [8] = assay: Cell cycle arrest in human HCT8 cells assessed as accumulation at G0/G1 phase at 12.5 ug/mL after 24 hrs by propidium iodide staining-based flow cytometric analysis (reference value: 46.43%); type: ADME; settings: hct-8, 24 h
Proteus mirabilis = assay: Antibacterial activity against Proteus mirabilis 1751 assessed as growth inhibition at 1 mg/mL after 24 hrs by agar-disk diffusion technique; type: functional, organism-based; how it was run: as §1
HCT-8 [9] = assay: Induction of apoptosis in human HCT8 cells assessed as early apoptotic cells at 25 ug/mL after 24 hrs by Annexin V-FITC and propidium iodide staining-based flow cytometric analysis (reference value: 1.57%); type: cell-based; settings: hct-8, 24 h
Enterobacter cloacae = assay: Antibacterial activity against Enterobacter cloacae 1845 assessed as growth inhibition at 1 mg/mL after 24 hrs by agar-disk diffusion technique; type: functional, organism-based; how it was run: as §1
Acinetobacter baumannii [10] = assay: Antibacterial activity against Acinetobacter baumannii 122 assessed as growth inhibition at 1 mg/mL after 24 hrs by agar-disk diffusion technique; type: functional, organism-based; how it was run: as §1
Acinetobacter baumannii [11] = assay: Antibacterial activity against Acinetobacter baumannii 125 assessed as growth inhibition at 1 mg/mL after 24 hrs by agar-disk diffusion technique; type: functional, organism-based; how it was run: as §1
HCT-8 [12] = assay: Cell cycle arrest in human HCT8 cells assessed as accumulation at S phase at 12.5 ug/mL after 24 hrs by propidium iodide staining-based flow cytometric analysis (reference value: 39.43%); type: ADME; settings: hct-8, 24 h
[13] = Induction of apoptosis in human HCT8 cells assessed as viable cells at 25 ug/mL after 24 hrs by Annexin V-FITC and propidium iodide staining-based flow cytometric analysis (reference value: 87.7%); type: cell-based, HCT-8; settings: read-out: Activity
Pseudomonas aeruginosa [14] = assay: Antibacterial activity against Pseudomonas aeruginosa 1144 assessed as growth inhibition at 1 mg/mL after 24 hrs by agar-disk diffusion technique; type: functional, organism-based; how it was run: as §1
Pseudomonas aeruginosa [15] = assay: Antibacterial activity against Pseudomonas aeruginosa ATCC 27853 assessed as growth inhibition at 1 mg/mL after 24 hrs by agar-disk diffusion technique; type: functional, organism-based; how it was run: as §1
HCT-8 [16] = assay: Induction of apoptosis in human HCT8 cells assessed as necrotic cells at 25 ug/mL after 24 hrs by Annexin V-FITC and propidium iodide staining-based flow cytometric analysis (reference value: 7.73%); type: cell-based; settings: hct-8, 24 h
Staphylococcus hominis = assay: Antibacterial activity against Staphylococcus hominis 1813 assessed as growth inhibition at 1 mg/mL after 24 hrs by agar-disk diffusion technique; type: functional, organism-based; how it was run: as §1
[17] = test system: Mycobacterium tuberculosis; assay: Antimycobacterial activity against Mycobacterium tuberculosis after 8 days by micro plate Alamar Blue assay; type: functional; settings: 192 h
How it was run: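 Clinical M. tuberculosis strain grown in Middlebrook 7H9 broth. Compounds were dissolved in DMSO and serially diluted twofold on the plate, final 25 to 0.012 µg/mL. Plates were sealed and held 8 days at 37 °C. Alamar Blue with 10% Tween 80 (1:1) was then added for another 24 h at 37 °C. MIC was the lowest concentration preventing the blue-to-pink change.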

Acinetobacter baumannii [18] = assay: Antibacterial activity against Acinetobacter baumannii 135 assessed as growth inhibition at 1 mg/mL after 24 hrs by agar-disk diffusion technique; type: functional, organism-based; how it was run: as §1
HCT-8 [19] = assay: Induction of apoptosis in human HCT8 cells assessed as late apoptotic cells at 25 ug/mL after 24 hrs by Annexin V-FITC and propidium iodide staining-based flow cytometric analysis (reference value: 2.97%); type: cell-based; settings: hct-8, 24 h
HCT-8 [20] = assay: Cell cycle arrest in human HCT8 cells assessed as accumulation at G2/M phase at 25 ug/mL after 24 hrs by propidium iodide staining-based flow cytometric analysis (reference value: 13.83%); type: ADME; settings: hct-8, 24 h
HCT-8 [21] = assay: Cytotoxicity against human HCT8 cells at 50 ug/mL after 24 hrs by trypan blue exclusion assay; type: cell-based; settings: hct-8, 24 h; how it was run: as §2
HCT-8 [22] = assay: Induction of apoptosis in human HCT8 cells assessed as necrotic cells at 50 ug/mL after 24 hrs by Annexin V-FITC and propidium iodide staining-based flow cytometric analysis (reference value: 7.73%); type: cell-based; settings: hct-8, 24 h
HCT-8 [23] = assay: Decrease in NAT1 gene expression in human HCT8 cells at 25 ug/mL after 24 hrs by RT-PCR analysis; type: ADME, cell-based; settings: hct-8, 24 h
HCT-8 [24] = assay: Cell cycle arrest in human HCT8 cells assessed as accumulation at S phase at 25 ug/mL after 24 hrs by propidium iodide staining-based flow cytometric analysis (reference value: 39.43%); type: ADME; settings: hct-8, 24 h
HCT-8 [25] = assay: Cell cycle arrest in human HCT8 cells assessed as accumulation at G0/G1 phase at 25 ug/mL after 24 hrs by propidium iodide staining-based flow cytometric analysis (reference value: 46.43%); type: ADME; settings: hct-8, 24 h
HCT-8 [26] = assay: Induction of apoptosis in human HCT8 cells assessed as late apoptotic cells at 50 ug/mL after 24 hrs by Annexin V-FITC and propidium iodide staining-based flow cytometric analysis (reference value: 2.97%); type: cell-based; settings: hct-8, 24 h
[27] = Induction of apoptosis in human HCT8 cells assessed as viable cells at 50 ug/mL after 24 hrs by Annexin V-FITC and propidium iodide staining-based flow cytometric analysis (reference value: 87.7%); type: cell-based, HCT-8; settings: read-out: Activity
HCT-8 [28] = assay: Induction of apoptosis in human HCT8 cells assessed as early apoptotic cells at 50 ug/mL after 24 hrs by Annexin V-FITC and propidium iodide staining-based flow cytometric analysis (reference value: 1.57%); type: cell-based; settings: hct-8, 24 h
HCT-8 [29] = assay: Decrease in NAT2 gene expression in human HCT8 cells at 25 ug/mL after 24 hrs by RT-PCR analysis; type: ADME, cell-based; settings: hct-8, 24 h

Row | Structure (SMILES) | growth inhibition (GI) (Acinetobacter baumannii [1]) | growth inhibition (GI) (Klebsiella pneumoniae) | TAC [3] | growth inhibition (GI) (Pseudomonas putida) | growth inhibition (GI) (Morganella morganii) | growth inhibition (GI) (Escherichia coli) | growth inhibition (GI) (Acinetobacter baumannii [4]) | growth inhibition (GI) (Citrobacter koseri) | growth inhibition (GI) (Pseudomonas aeruginosa [5]) | growth inhibition (GI) (Staphylococcus aureus) | growth inhibition (GI) (Proteus mirabilis) | growth inhibition (GI) (Enterobacter cloacae) | growth inhibition (GI) (Acinetobacter baumannii [10]) | growth inhibition (GI) (Acinetobacter baumannii [11]) | growth inhibition (GI) (Pseudomonas aeruginosa [15]) | growth inhibition (GI) (Staphylococcus hominis) | growth inhibition (GI) (Acinetobacter baumannii [18]) | Activity (HCT-8 [20]) | Activity (HCT-8 [21]) | Activity (HCT-8 [22]) | also measured
1 | NC(S)(/C=C/c1ccc(Cl)cc1)NNC(=O)c1ccncc1 (stereo unspecified) | Active | Active | 25.7% | Active | Active | Active | Active | Active | Active | Active | Active | Active | Active | Active | Active | Active | Active | – | – | – | Activity (HCT-8 [2]): 15.59%; growth inhibition (GI) (Acinetobacter baumannii [6]): Active; growth inhibition (GI) (Enterococcus faecalis): Active; Activity (HCT-8 [7]): Toxic; Activity (HCT-8 [8]): 52.35%; Activity (HCT-8 [9]): 1.63%; Activity (HCT-8 [12]): 29.41%; viability at 24 h, 25 ug/mL [13]: 55.4%; growth inhibition (GI) (Pseudomonas aeruginosa [14]): Active; Activity (HCT-8 [16]): 23.7%; MIC [17]: 6.25 µg/mL (≈ 18.7 µM); Activity (HCT-8 [19]): 19.3%
2 | NC(=S)/C=C/c1ccccc1 | Active | Active | 35.7% | Active | – | Active | – | Active | Active | Active | Active | Active | Active | – | – | Active | Active | 27.82% | Toxic | 22.9% | Activity (HCT-8 [23]): Toxic; Activity (HCT-8 [24]): 43.45%; Activity (HCT-8 [25]): 33.09%; Activity (HCT-8 [26]): 36%; viability at 24 h, 50 ug/mL [27]: 28.3%; Activity (HCT-8 [28]): 12.9%
3 | NC(=S)/C=C/c1ccc(Cl)cc1 | Active | inactive | 15.7% | Active | inactive | – | inactive | – | – | Active | inactive | – | – | inactive | inactive | – | Active | 13.01% | Toxic | 24.9% | Activity (HCT-8 [29]): Toxic; Activity (HCT-8 [24]): 56.31%; Activity (HCT-8 [25]): 31.35%; Activity (HCT-8 [26]): 33.7%; viability at 24 h, 50 ug/mL [27]: 18.7%; Activity (HCT-8 [28]): 22.7%
